Screens from PubChem BioAssay.
Only some compounds are listed: those with a hit (about 2.8% of all), similar ones and a draw of the others.
NPY-Y2 antag = NPY-Y2 (human) receptor antagonism; P49146; NPY-Y2 expressing cells, antagonist mode; inhibition, % at 2.7 µM; 140,000 compounds, 0.99% hits; AID 793
Target sequence (P49146 whole entry, looked up): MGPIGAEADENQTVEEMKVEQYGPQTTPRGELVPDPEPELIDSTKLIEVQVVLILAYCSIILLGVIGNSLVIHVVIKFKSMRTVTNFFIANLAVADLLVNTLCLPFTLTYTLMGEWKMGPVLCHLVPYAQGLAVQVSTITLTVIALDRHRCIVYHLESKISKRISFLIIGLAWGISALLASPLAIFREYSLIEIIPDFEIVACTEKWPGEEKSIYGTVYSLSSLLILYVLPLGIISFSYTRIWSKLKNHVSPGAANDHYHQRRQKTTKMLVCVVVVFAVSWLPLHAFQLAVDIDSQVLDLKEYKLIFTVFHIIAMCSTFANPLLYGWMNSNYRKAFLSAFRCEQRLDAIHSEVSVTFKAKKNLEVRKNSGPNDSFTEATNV
NPY-Y2 PAM-ag = potentiates or activates human NPY-Y2 receptor | P49146 | cells expressing NPY-Y2, potentiator/agonist read-out | activation, % at 3.6 µM | 220,000 compounds, 0.45% hits; in the data active = activation above about 27%;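 also: cells stimulated with NPY near EC25 plus isoproterenol at EC100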
NPY-Y1 PAM-ag = human NPY-Y1 potentiation or agonism, primary screen; activation, % at 3.6 µM; P25929; 220,000 compounds, 0.37% hits; NPY-Y1 expressing cells, potentiator/agonist activation; in the data active = activation above about 33%, passing the limit was not always enough;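 also: cells stimulated with NPY at EC10 then isoproterenol at EC100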
EP2 mod = modulators of human EP2 prostaglandin E2 receptor; EP2-expressing cells, cAMP HTRF FRET, PGE2 co-stimulation; induction, % at 25 µM; 260,000 compounds, 0.83% hits;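 active = compounds whose cAMP rise, as percent of the full-agonist control response, exceeds 60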;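 also: rat C6 glioma line stably carrying human EP2 under a CMV promoter; the protocol text gives 20 µM as final concentration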
NPY Y1 blocker = blocks the human neuropeptide Y Y1 receptor; HEK293-CNG Y1 cells, membrane potential fluorescence; NPY at EC95, then isoproterenol; 200,000 compounds, 1% hits; inhibition, % at 3.6 µM; P25929; AID 1040;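 active = inhibition above the campaign mean inhibition of all tested compounds plus 3 SD, cut at about 20% in these data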
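material = HEK293 cells with Y1 receptor plus CNG channel | also added = NPY 25 nM then isoproterenol 1 µM plus Ro 20-1724 25 µM | schedule = dye 3 h, compound 60 min room temperature, stimulation 45 min | measured by = membrane potential fluorescence | benchmarks = high control isoproterenol alone, low control NPY with isoproterenol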
PGE2 EP2 inh = blocks the human prostaglandin E2 receptor EP2; inhibition, % at 25 µM; AID 1422; C6 glioma cells expressing human EP2, cAMP TR-FRET; cells stimulated with saturating PGE2; 260,000 compounds, 0.52% hits;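 active = percent inhibition above 40 after rounding to a whole number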;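 also: rat C6 glioma host cells with rolipram phosphodiesterase inhibitor present; the protocol text gives 20 µM as final concentration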
NPY1 antag conf = human NPY-Y1 antagonism, confirmation; shares compounds with NPY Y1 blocker; HEK293-CNG NPY-Y1, membrane potential fluorescence, cAMP; NPY challenge against isoproterenol-raised cAMP; 1,200 compounds, 21% hits; inhibition, % at 3.6 µM; in the data active = inhibition above about 20%
NPY-Y2 antag ct = counter-screen for NPY-Y1 antagonists: human NPY-Y2 antagonism. shares compounds with NPY Y1 blocker. inhibition, % at 3.6 µM. 1,200 compounds, 28% hits. HEK293 NPY-Y2 CNG membrane potential fluorescence; cells given NPY, then isoproterenol
Numbers stand for hits; n = inactive; x = no result shown. Rule as the data show it, unless noted: active = inhibition above about 17%; inactive = the rest.

SMILES | NPY-Y2 antag | NPY-Y2 PAM-ag | NPY-Y1 PAM-ag | EP2 mod | NPY Y1 blocker | PGE2 EP2 inh | NPY1 antag conf | NPY-Y2 antag ct
O=C(COC(=O)CCC(=O)c1ccc(Cl)cc1)NCc1ccco1 | x | n | n | n | 22 | n | n | n
CC(/C=N/n1c(COc2ccccc2)n[nH]c1=S)=C\c1ccccc1 | n | n | n | n | 31 | n | n | n
O=C(NCc1cccs1)C1CC(c2ccc(Cl)c(Cl)c2)=NO1 (stereo not drawn) | x | n | n | n | 24 | n | n | 29
Cc1cc(=O)[nH]c2c1c(=O)[nH]n2C1CCCC1 | x | x | x | n | x | n | x | x
O=C(CCCCN1CCCCC1)c1ccc2c(c1)Cc1ccccc1-2 | x | n | n | n | 24 | n | n | n
COc1cccc(NC(=O)c2ccccc2-c2nc(-c3ccccc3)no2)c1 | n | n | n | n | 26 | n | n | n
CN(C)CCNC(=O)c1sc2cccc(F)c2c1Cl | x | n | n | n | 33 | n | n | n
CCCCN(C)C(=O)c1nc2ccccn2c1CN1CCN(C/C=C/c2ccccc2)CC1 | x | n | n | n | 26 | n | n | n
CN1Cc2cc(C(=O)c3cc(Cl)cc(CSc4ncccn4)c3O)cnc2NC1=O | n | n | n | n | 21 | n | n | n
O=[N+]([O-])c1ccc(O)c(/C=N/NC2=NS(=O)(=O)c3ccccc32)c1 | x | n | n | n | 35 | n | n | n
COc1ccc(OC)c(C2NC(=O)C(O)=C2C(=O)c2cccs2)c1 (stereo not drawn) | x | x | x | n | x | n | x | x
COc1ccccc1-n1cnc2cc(NCc3cccs3)ccc21 | n | n | n | n | 21 | n | n | 20
Cc1nc2nc(SCC(=O)O)nn2c(C)c1Cc1ccccc1Cl | x | n | n | n | 23 | n | n | n
COc1ccccc1N1CCN(C(=O)C2c3ccccc3Oc3ccccc32)CC1 | n | n | n | n | 23 | n | n | n
O=C(O)CCc1ccc(NCc2cccc(Oc3ccccc3)c2)cc1 | x | x | x | x | x | n | x | x
COc1cccc(C2CC(C(F)(F)F)n3ncc(C(=O)N4CCc5ccccc5C4)c3N2)c1 (stereo not drawn) | x | x | x | n | x | n | x | x
COc1ccc(N2CCc3c(C)nc4c(OC)cc(OC)cc4c32)cc1 | x | n | n | n | 34 | n | 26 | 24
COC(=O)CSc1nnc(-c2ccc(S(=O)(=O)N3CCC(C)CC3)cc2)o1 | n | n | n | n | n | n | x | x
C=C(C)CNC(=S)NN=C1c2ccccc2-c2ccccc21 | x | n | n | n | 33 | n | 36 | 69
CCn1nnc(-c2ccccc2NC(=O)c2ccc(-n3cnnn3)cc2)n1 | n | n | n | n | 23 | n | n | n
CCc1[nH]n2c(=O)c(C)c(C)nc2c1-c1ccc(F)cc1 | x | x | x | n | x | n | x | x
CCOC(=O)C1CCCN(c2c(C(=O)c3ccccc3)cnc3ccccc23)C1 (stereo not drawn) | x | n | n | n | n | n | x | x
Cc1[nH]nc2c1C1(C(=O)N(Cc3ccc(Cl)cc3)c3ccccc31)C(C#N)=C(N)O2 (stereo not drawn) | n | n | n | n | n | n | x | x
COc1cccc(Cn2c(-c3nonc3N)nc3ccccc32)c1 | n | n | n | 64 | 26 | n | n | n
CCOC(=O)C1(CC2CCCCO2)CCN(Cc2cc(F)ccc2-n2cccn2)CC1 (stereo not drawn) | x | n | n | n | 25 | n | n | n
SMILES | NPY-Y2 antag | NPY-Y2 PAM-ag | NPY-Y1 PAM-ag | EP2 mod | NPY Y1 blocker | PGE2 EP2 inh | NPY1 antag conf | NPY-Y2 antag ct
CCOC(=O)C1(CC2CCCCO2)CCN(Cc2c(C)cc(C)cc2-n2cccn2)CC1 (stereo not drawn) | x | n | n | n | 24 | n | n | n
COC(=O)C1=CN(CCOC23CC4CC(CC(C4)C2)C3)C=C(C(=O)OC)C1c1ccsc1 | x | n | n | n | 31 | n | 41 | 24
COc1ccc2[nH]c3nc(SCC(=O)Nc4ccc(F)cc4)nnc3c2c1 | x | x | x | n | x | n | x | x
COc1cccc(CNC(=O)C(c2ccc(Cl)cc2)C(C)C)c1 (stereo not drawn) | n | n | n | n | 21 | n | n | n
CC(=O)N1CCN(c2ccccc2NC(=O)COc2cc(C)ccc2C(C)C)CC1 | n | n | n | n | 22 | n | n | n
CCn1c(SCC(=O)N2CCCCC2)nnc1C1CCCCC1 | x | x | x | n | x | n | x | x
CC(C)Nc1nc(NC(C)C)nc(SCCOC(=O)Nc2ccc(Cl)cc2Cl)n1 | n | n | n | n | 21 | n | n | n
CC1CCc2c(sc3ncnc(SCC(=O)N4CCCC4)c23)C1 (stereo not drawn) | x | x | x | n | x | n | x | x
O=C(/C=C/c1ccco1)c1ccc(NC(=O)c2cccs2)cc1 | x | x | x | n | x | n | x | x
COC(=O)c1ccccc1NC(=O)CSc1nnc(-c2ccncc2)n1C | x | x | x | n | x | n | x | x
O=C(c1cccnc1Nc1ccccc1F)N1CCCCC1 | x | x | x | n | x | n | x | x
Cc1c(Cl)ccc2c(C(=O)NCCN3CCCCC3)cc(-c3ccccn3)nc12 | x | n | n | n | 25 | n | n | 29
COc1ccccc1OC(=O)c1cc(Cl)nc2ccccc12 | n | n | n | n | 21 | n | n | 17
COc1ccc(OC)c(NS(=O)(=O)c2ccc(N3CCCC3=O)cc2)c1 | n | n | n | n | 44 | n | n | n
O=C(O)c1c2ccccc2cc2ccccc12 | x | x | x | n | x | n | x | x
Cn1c(CN2CCOCC2)nnc1SCC(=O)Nc1ccc(Cl)cc1Cl | x | x | x | n | x | n | x | x
COc1cc(-c2nn3c(C4CCCCC4)nnc3s2)cc(OC)c1OC | n | n | n | n | n | n | x | x
CCSc1ccc2cc(OC)ccc2[n+]1CC | x | n | n | n | n | n | x | x
COC(=O)CNC(=O)C12CC3CC(C1)CC(c1ccc(C)cc1)(C3)C2 | x | n | n | n | n | n | x | x
CCOC(=O)c1c(NC(=O)C2COc3ccccc3O2)sc2c1CCN(Cc1ccccc1)C2 (stereo not drawn) | n | n | n | n | 22 | n | 23 | 20
COc1ccc(-c2nnc3sc(C4CCCCC4)nn23)cc1OC | n | n | n | n | 33 | n | 24 | 38
Cc1ccc(S(=O)(=O)N2CCC(C(=O)Nc3ccc(S(N)(=O)=O)cc3)CC2)cc1 | x | x | x | n | x | n | x | x
COc1ccc(-c2cc(C(F)(F)F)nc(N3CCN(C)CC3)n2)cc1 | n | n | n | n | 25 | n | n | n
